Experiments:
MRC5 [1] = assay: Cytotoxicity against human MRC5 cells assessed as mortality at 10 ug/ml relative to control; type: cell-based
Procedure, shortened: (§1)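 MRC5 cells (normal lung tissue from a fetus), exposed to the test material at 1 or 10 μg/mL, with mortality scored against control. The method follows a previously published cytotoxicity procedure, with docetaxel as positive control.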

Aedes aegypti [2] = assay: Larvicidal activity against Aedes aegypti Paea assessed as mortality after 24 hrs by tube assay; type: functional; conditions: read-out: LD50 (the source's name)
Procedure, shortened: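 Tube assay on late third- or early fourth-instar larvae of the insecticide-susceptible Paea strain, kept at 28 ± 2 °C and 80 ± 20% RH. Compound in ethanol was added at five concentrations from 1 to 10 μg/mL, 10 tubes of 5 larvae each, in distilled water, with ethanol controls.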

MRC5 [3] = assay: Cytotoxicity against human MRC5 cells assessed as mortality at 1 ug/ml relative to control; type: cell-based; procedure, shortened: as §1
Aedes aegypti [4] = assay: Larvicidal activity against Aedes aegypti Cayenne assessed as mortality at 50 ug/ml after 24 hrs by tube assay relative to control; type: functional
Aedes aegypti [5] = assay: Larvicidal activity against Aedes aegypti Paea assessed as mortality at 50 ug/ml after 24 hrs by tube assay relative to control; type: functional

| Compound | mortality (MRC5 [1]) | LC50 (Aedes aegypti [2]) | mortality (MRC5 [3]) | mortality at 50 µg/mL (Aedes aegypti [4]) | mortality at 50 µg/mL (Aedes aegypti [5]) |
| --- | --- | --- | --- | --- | --- |
| C[C@H]1C(=O)CC[C@@H]2[C@]1(C)CC[C@H]1[C@@]2(C)C[C@H](O)[C@@]2(C)[C@@H]3CC(C)(C)CC[C@]3(C)[C@@H](O)C[C@]12C | 48% | > 10 µM | 16% |  |  |
| CC(=O)OC[C@]12[C@H](OC(C)=O)[C@H](OC(C)=O)[C@H]3OC(=O)C(C)(O)CCc4ncccc4C(=O)OC[C@@]4(C)O[C@@]1([C@H]3C)[C@@H](OC(C)=O)[C@@H]4C(=O)[C@@H]2OC(C)=O (stereo partly drawn) | 38% | > 10 µM | 24% |  |  |
| CC(=O)OC[C@]12[C@H](OC(=O)c3ccccc3)[C@H](OC(C)=O)[C@H]3OC(=O)C(C)(O)CCc4ncccc4C(=O)OC[C@@]4(C)O[C@@]1([C@H]3C)[C@@H](OC(C)=O)[C@@H]4C(=O)[C@@H]2OC(C)=O (stereo partly drawn) | 15% | 9.4 µM | 15% |  |  |
| CC(=O)OC[C@]12[C@H](OC(C)=O)[C@H](OC(=O)c3ccccc3)[C@H]3OC(=O)C(C)(O)CCc4ccncc4C(=O)OC[C@@]4(C)O[C@@]1([C@H]3C)[C@@H](OC(C)=O)[C@@H]4[C@@H](OC(C)=O)[C@@H]2OC(C)=O (stereo partly drawn) | 17% | > 10 µM | 15% |  |  |
| CC(=O)OC[C@]12[C@H](OC(=O)c3ccccc3)[C@H](OC(=O)c3ccccc3)[C@H]3OC(=O)C(C)(O)CCc4ncccc4C(=O)OC[C@@]4(C)O[C@@]1([C@H]3C)[C@@H](OC(C)=O)[C@@H]4C(=O)[C@@H]2OC(C)=O (stereo partly drawn) | 21% | 2.7 µM | 18% |  |  |
| CC1(C)[C@H](C(=O)O[C@H](C#N)c2cccc(Oc3ccccc3)c2)[C@@H]1C=C(Br)Br [DELTAMETHRIN] |  |  |  | 26% | 100% |
| CC(=O)O[C@@]12CO[C@@H]1C[C@H](O)[C@@]1(C)C(=O)[C@H](O)C3=C(C)[C@@H](OC(=O)[C@H](O)[C@@H](NC(=O)OC(C)(C)C)c4ccccc4)C[C@@](O)([C@@H](OC(=O)c4ccccc4)[C@H]21)C3(C)C [DOCETAXEL ANHYDROUS] |  |  | 0.0005% |  |  |

— ChEMBL document CHEMBL4014270, “Aedes aegypti Larvicidal Sesquiterpene Alkaloids from Maytenus oblongata” (J Nat Prod, 2017)
